# Active and inactive are the calls of the source. The calls are words filed in the database; no cut-off is given here.
# Assays:
# [1] = system: HOP-92; assay: Cytotoxicity against human HOP92 cells assessed as cellular growth at 10 uM; assay type: functional
# Summary of the method: (§1)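 Single-dose screen run by the NCI across its 60-human-tumour-cell-line panel; growth recorded for each cell line.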
# [2] = system: SR; assay: Cytotoxicity against human SR cells assessed as cellular growth at 10 uM; assay type: functional
# [3] = system: SF-295; assay: Cytotoxicity against human SF295 cells assessed as cellular growth at 10 uM; assay type: functional; summary of the method: as §1
# [4] = system: Malme-3M; assay: Cytotoxicity against human MALME-3M cells assessed as cellular growth at 10 uM; assay type: functional; summary of the method: as §1
# [5] = system: A498; assay: Cytotoxicity against human A498 cells assessed as cellular growth at 10 uM; assay type: functional; summary of the method: as §1
# [6] = system: SK-MEL-5; assay: Cytotoxicity against human SK-MEL-5 cells assessed as cellular growth at 10 uM; assay type: functional
# [7] = molecular target: Telomerase reverse transcriptase (Homo sapiens) (UniProt O14746); assay: Inhibition of telomerase activity in human H1299 cell free extract at 10 uM by modified TRAP assay
# Summary of the method: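 TRAP assay using total cell lysate from H1299 lung cancer cells as the telomerase source, with protein measured against BSA standards. Compounds tested at 10 µM. Controls were lysate without inhibitor (positive) and RNase A-treated extract without inhibitor (negative).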
# [8] = system: M14; assay: Cytotoxicity against human M14 cells assessed as cellular growth at 10 uM; assay type: functional; summary of the method: as §1
# [9] = Cytotoxicity against human Hs 578T cells assessed as cellular growth at 10 uM; assay type: functional; summary of the method: as §1
# [10] = molecular target: Telomerase reverse transcriptase (Homo sapiens) (UniProt O14746); assay: Residual activity of human TERT in H1299 cells at 1 uM after 24 hrs by SEAP reporter gene assay
# [11] = system: MCF7; assay: Cytotoxicity against human MCF7 cells assessed as cellular growth at 10 uM; assay type: functional; summary of the method: as §1
# [12] = system: OVCAR-4; assay: Cytotoxicity against human OVCAR4 cells assessed as cellular growth at 10 uM; assay type: functional; summary of the method: as §1
# [13] = system: SW-620; assay: Cytotoxicity against human SW620 cells assessed as cellular growth at 10 uM; assay type: functional
# [14] = system: 786-0; assay: Cytotoxicity against human 786-0 cells assessed as cellular growth at 10 uM; assay type: functional; summary of the method: as §1
# [15] = system: SNB-19; assay: Cytotoxicity against human SNB19 cells assessed as cellular growth at 10 uM; assay type: functional
# [16] = system: CCRF-CEM; assay: Cytotoxicity against human CCRF-CEM cells assessed as cellular growth at 10 uM; assay type: functional; summary of the method: as §1
# [17] = system: NCI-H23; assay: Cytotoxicity against human NCI-H23 cells assessed as cellular growth at 10 uM; assay type: functional; summary of the method: as §1
# [18] = system: SF-539; assay: Cytotoxicity against human SF539 cells assessed as cellular growth at 10 uM; assay type: functional; summary of the method: as §1
# [19] = system: MDA-MB-468; assay: Cytotoxicity against human MDA-MB-468 cells assessed as cellular growth at 10 uM; assay type: functional; summary of the method: as §1
# [20] = system: KM12; assay: Cytotoxicity against human KM12 cells assessed as cellular growth at 10 uM; assay type: functional; summary of the method: as §1
# [21] = system: UACC-62; assay: Cytotoxicity against human UACC62 cells assessed as cellular growth at 10 uM; assay type: functional
# [22] = molecular target: Telomerase reverse transcriptase (Homo sapiens) (UniProt O14746); assay: Residual activity of human TERT in H1299 cells at 100 uM after 24 hrs by SEAP reporter gene assay
# [23] = system: HCC 2998; assay: Cytotoxicity against human HCC2998 cells assessed as cellular growth at 10 uM; assay type: functional; summary of the method: as §1
# [24] = system: EKVX; assay: Cytotoxicity against human EKVX cells assessed as cellular growth at 10 uM; assay type: functional; summary of the method: as §1
# [25] = system: ACHN; assay: Cytotoxicity against human ACHN cells assessed as cellular growth at 10 uM; assay type: functional; summary of the method: as §1
# [26] = system: TK-10; assay: Cytotoxicity against human TK10 cells assessed as cellular growth at 10 uM; assay type: functional
# [27] = system: NCI/ADR-RES; assay: Cytotoxicity against human NCI/ADR-RES cells assessed as cellular growth at 10 uM; assay type: functional; summary of the method: as §1
# [28] = system: MDA-MB-231; assay: Cytotoxicity against human MDA-MB-231 cells assessed as cellular growth at 10 uM; assay type: functional; summary of the method: as §1
# [29] = system: HOP-62; assay: Cytotoxicity against human HOP62 cells assessed as cellular growth at 10 uM; assay type: functional; summary of the method: as §1
# [30] = system: IGROV-1; assay: Cytotoxicity against human IGROV1 cells assessed as cellular growth at 10 uM; assay type: functional; summary of the method: as §1
# [31] = system: HCT-15; assay: Cytotoxicity against human HCT15 cells assessed as cellular growth at 10 uM; assay type: functional; summary of the method: as §1
# [32] = system: SF-268; assay: Cytotoxicity against human SF268 cells assessed as cellular growth at 10 uM; assay type: functional; summary of the method: as §1
# [33] = molecular target: Telomerase reverse transcriptase (Homo sapiens) (UniProt O14746); assay: Residual activity of human TERT in H1299 cells at 10 uM after 24 hrs by SEAP reporter gene assay
# [34] = system: MDA-MB-435; assay: Cytotoxicity against human MDA-MB-435 cells assessed as cellular growth at 10 uM; assay type: functional; summary of the method: as §1
# [35] = system: U-251; assay: Cytotoxicity against human U251 cells assessed as cellular growth at 10 uM; assay type: functional
# [36] = system: SN12C; assay: Cytotoxicity against human SN12C cells assessed as cellular growth at 10 uM; assay type: functional
# [37] = Growth of human H1299 cells at 100 uM 48 hrs by MTT assay; details: NCI-H1299, 48 h
# [38] = system: OVCAR-3; assay: Cytotoxicity against human OVCAR3 cells assessed as cellular growth at 10 uM; assay type: functional; summary of the method: as §1
# [39] = system: PC-3; assay: Cytotoxicity against human PC3 cells after 48 hrs by SRB assay; assay type: functional, cell-based; details: PC-3, 48 h
# Summary of the method: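 PC-3 cells grown in RPMI1640 with 10% FBS at 37 °C, 5% CO₂. Seeded in medium with 5% FBS; after 24 h, one plate fixed with 10% TCA as T₀. Compound or 0.1% DMSO vehicle added for 48 h, then TCA fixation and 0.4% SRB in 1% acetic acid. Dye solubilized in 10 mM Trizma base, absorbance read at 515 nm. IC50 is the concentration giving 50% reduction of the protein gain in controls.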
# [40] = system: DU-145; assay: Cytotoxicity against human DU145 cells assessed as cellular growth at 10 uM; assay type: functional; summary of the method: as §1
# [41] = system: NCI-H522; assay: Cytotoxicity against human NCI-H522 cells assessed as cellular growth at 10 uM; assay type: functional; summary of the method: as §1
# [42] = system: SK-MEL-28; assay: Cytotoxicity against human SK-MEL-28 cells assessed as cellular growth at 10 uM; assay type: functional; summary of the method: as §1
# [43] = system: SK-MEL-2; assay: Cytotoxicity against human SK-MEL-2 cells assessed as cellular growth at 10 uM; assay type: functional; summary of the method: as §1
# [44] = system: BT-549; assay: Cytotoxicity against human BT549 cells assessed as cellular growth at 10 uM; assay type: functional; summary of the method: as §1
# [45] = Growth of human H1299 cells at 10 uM after 48 hrs by MTT assay; details: NCI-H1299, 48 h
# [46] = system: HT-29; assay: Cytotoxicity against human HT-29 cells assessed as cellular growth at 10 uM; assay type: functional; summary of the method: as §1
# [47] = system: MOLT-4; assay: Cytotoxicity against human MOLT4 cells assessed as cellular growth at 10 uM; assay type: functional; summary of the method: as §1
# [48] = system: HCT-116; assay: Cytotoxicity against human HCT116 cells assessed as cellular growth at 10 uM; assay type: functional; summary of the method: as §1
# [49] = Growth of human H1299 cells at 1 uM after 48 hrs by MTT assay; details: NCI-H1299, 48 h
# [50] = system: LOX IMVI; assay: Cytotoxicity against human LOXIMVI cells assessed as cellular growth at 10 uM; assay type: functional; summary of the method: as §1
# [51] = system: HL-60(TB); assay: Cytotoxicity against human HL-60(TB) cells assessed as cellular growth at 10 uM; assay type: functional; summary of the method: as §1
# [52] = system: NCI-H460; assay: Cytotoxicity against human NCI-H460 cells assessed as cellular growth at 10 uM; assay type: functional; summary of the method: as §1
# [53] = system: NCI-H226; assay: Cytotoxicity against human NCI-H226 cells assessed as cellular growth at 10 uM; assay type: functional; summary of the method: as §1
# [54] = system: OVCAR-5; assay: Cytotoxicity against human OVCAR5 cells assessed as cellular growth at 10 uM; assay type: functional; summary of the method: as §1
# [55] = system: SNB-75; assay: Cytotoxicity against human SNB75 cells assessed as cellular growth at 10 uM; assay type: functional
# [56] = system: UO-31; assay: Cytotoxicity against human UO31 cells assessed as cellular growth at 10 uM; assay type: functional
# [57] = system: NCI-H322M; assay: Cytotoxicity against human NCI-H322M cells assessed as cellular growth at 10 uM; assay type: functional; summary of the method: as §1
# Sequence of Telomerase reverse transcriptase (Homo sapiens) (O14746 whole entry): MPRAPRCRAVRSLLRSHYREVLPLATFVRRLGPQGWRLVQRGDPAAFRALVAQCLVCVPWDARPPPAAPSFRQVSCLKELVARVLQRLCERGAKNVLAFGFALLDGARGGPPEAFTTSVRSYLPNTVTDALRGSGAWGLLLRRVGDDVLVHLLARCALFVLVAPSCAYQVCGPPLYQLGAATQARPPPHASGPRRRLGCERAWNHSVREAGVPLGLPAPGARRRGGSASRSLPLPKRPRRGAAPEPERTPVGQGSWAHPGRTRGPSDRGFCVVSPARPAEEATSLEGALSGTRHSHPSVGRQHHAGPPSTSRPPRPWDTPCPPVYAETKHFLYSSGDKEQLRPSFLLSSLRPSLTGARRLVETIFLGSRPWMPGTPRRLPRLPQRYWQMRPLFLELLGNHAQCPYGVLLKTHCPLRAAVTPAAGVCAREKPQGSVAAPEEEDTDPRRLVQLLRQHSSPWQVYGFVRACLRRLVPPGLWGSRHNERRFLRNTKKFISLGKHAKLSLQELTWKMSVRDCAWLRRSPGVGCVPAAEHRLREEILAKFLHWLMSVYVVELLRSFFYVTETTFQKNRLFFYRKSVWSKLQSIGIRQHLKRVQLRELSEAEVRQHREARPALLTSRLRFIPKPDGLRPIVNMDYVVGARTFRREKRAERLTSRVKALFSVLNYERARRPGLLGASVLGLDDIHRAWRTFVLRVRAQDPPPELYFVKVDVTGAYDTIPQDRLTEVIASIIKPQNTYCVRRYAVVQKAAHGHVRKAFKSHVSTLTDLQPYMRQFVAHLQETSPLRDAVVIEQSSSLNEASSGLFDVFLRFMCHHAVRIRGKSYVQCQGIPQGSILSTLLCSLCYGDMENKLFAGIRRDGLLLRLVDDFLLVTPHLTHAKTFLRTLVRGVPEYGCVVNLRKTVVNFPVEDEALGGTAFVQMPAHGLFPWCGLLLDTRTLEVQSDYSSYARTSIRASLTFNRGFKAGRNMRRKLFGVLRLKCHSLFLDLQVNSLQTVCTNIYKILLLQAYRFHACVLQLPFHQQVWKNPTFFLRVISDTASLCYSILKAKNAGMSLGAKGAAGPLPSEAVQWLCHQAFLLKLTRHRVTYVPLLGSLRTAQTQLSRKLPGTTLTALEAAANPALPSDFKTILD
smiles,measurement,setting,value
O=C(CCl)Nc1ccc2c(c1NC(=O)Cc1ccccc1)C(=O)c1ccccc1C2=O,Activity,[1],73.63%
same,Activity,[2],-31.25%
same,Activity,[3],98.48%
same,Activity,[4],47.07%
same,Activity,[5],91.79%
same,Activity,[6],51.32%
same,inhibition,[7],inactive
same,Activity,[8],87.1%
same,Activity,[9],66.65%
same,residual activity,[10],84%
same,Activity,[11],51%
same,Activity,[12],80.4%
same,Activity,[13],83.41%
same,Activity,[14],97.26%
same,Activity,[15],124.27%
same,Activity,[16],33.97%
same,Activity,[17],64.75%
same,Activity,[18],107.09%
same,Activity,[19],51.02%
same,Activity,[20],80.59%
same,Activity,[21],59.67%
same,residual activity,[22],7%
same,Activity,[23],94.74%
same,Activity,[24],102.08%
same,Activity,[25],79.64%
same,Activity,[26],120.81%
same,Activity,[27],86.87%
same,Activity,[28],82.04%
same,Activity,[29],115.67%
same,Activity,[30],41.03%
same,Activity,[31],68.55%
same,Activity,[32],80.14%
same,residual activity,[33],9%
same,Activity,[34],80.4%
same,Activity,[35],66.17%
same,Activity,[36],79.93%
same,"growth, % of control at 100 µM",[37],3%
same,Activity,[38],86.38%
same,IC50,[39],> 20 µM
same,Activity,[40],85.83%
same,Activity,[41],43.37%
same,Activity,[42],88.68%
same,Activity,[43],-6.49%
same,Activity,[44],79.78%
same,"growth, % of control at 10 µM",[45],5%
same,Activity,[46],88.84%
same,Activity,[47],11.4%
same,Activity,[48],67.55%
same,"growth, % of control at 1 µM",[49],81%
same,Activity,[50],36.29%
same,Activity,[51],41.36%
same,Activity,[52],104.5%
same,Activity,[53],80.49%
same,Activity,[54],119.04%
same,Activity,[55],109.14%
same,Activity,[56],58.19%
same,Activity,[57],104.38%
O=C(CCl)Nc1ccc2c(c1NC(=O)c1cccc(F)c1)C(=O)c1ccccc1C2=O,inhibition,[7],inactive
same,residual activity,[10],26%
same,residual activity,[22],0%
same,residual activity,[33],1%
same,"growth, % of control at 100 µM",[37],1%
same,IC50,[39],3.48 µM
same,"growth, % of control at 10 µM",[45],8%
same,"growth, % of control at 1 µM",[49],18%
Cc1ccc(C(=O)Nc2c(NC(=O)CN3CCN(c4ncccn4)CC3)ccc3c2C(=O)c2ccccc2C3=O)cc1,inhibition,[7],inactive
same,residual activity,[10],87%
same,residual activity,[22],19%
same,residual activity,[33],79%
same,"growth, % of control at 100 µM",[37],59%
same,IC50,[39],> 20 µM
same,"growth, % of control at 10 µM",[45],91%
same,"growth, % of control at 1 µM",[49],102%
Cc1ccc(C(=O)Nc2c(NC(=O)CN3CCCCC3)ccc3c2C(=O)c2ccccc2C3=O)cc1,inhibition,[7],inactive
same,residual activity,[10],85%
same,residual activity,[22],8%
same,residual activity,[33],70%
same,"growth, % of control at 100 µM",[37],10%
same,IC50,[39],> 20 µM
same,"growth, % of control at 10 µM",[45],70%
same,"growth, % of control at 1 µM",[49],86%
Cc1ccc(C(=O)Nc2c(NC(=O)CN3CCOCC3)ccc3c2C(=O)c2ccccc2C3=O)cc1,inhibition,[7],inactive
same,residual activity,[10],98%
same,residual activity,[22],3%
same,residual activity,[33],54%
same,"growth, % of control at 100 µM",[37],15%
same,IC50,[39],> 20 µM
same,"growth, % of control at 10 µM",[45],56%
same,"growth, % of control at 1 µM",[49],81%

# Reference: ChEMBL document CHEMBL1926565, “Synthesis, antiproliferative activities and telomerase inhibition evaluation of novel asymmetrical 1,2-disubstituted amidoanthraquinone derivatives” (Eur J Med Chem, 2012)
